Results from ChEMBL document CHEMBL1121405, “Antihypertensive indole derivatives of phenoxypropanolamines with beta-adrenergic receptor antagonist and vasodilating activity” (1980).

How the values were obtained:
Rattus norvegicus [1] = experiment: Antihypertensive activity in spontaneously hypertensive rats after peroral administration; type: functional
Summary of the method: (§1)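 SHR, 3-day test. After about 20 min prewarming at 37 °C, indirect systolic pressure by tail cuff at 0 (control), 22, 24, 26 and 46 h. Oral dosing at 0 and 22 h, at 100 mg/kg unless footnoted otherwise. Groups of five rats; maximum mean fall from the control reading is rated in bands (<25, 25-34, 35-44, ≥45 mmHg).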

Rattus norvegicus [2] = experiment: Vasodilator activity in ganglion blocked rats. Values denote percent change in mean arterial blood pressure 30 minutes after dosing rats at 3 mg/kg intravenously; type: functional; details: route intravenous
Summary of the method: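 Male Wistar rats (275-450 g), urethane 800 mg/kg plus chloralose 60 mg/kg ip, then chlorisondamine 2.5 mg/kg ip for ganglion block. Angiotensin II infused iv at 0.25 or 0.35 μg/min to a new steady pressure. Drug given iv over 3 min; femoral mean arterial pressure recorded at 30 min as % change ± SEM.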

Rattus norvegicus [3] = species on record: Rattus norvegicus; experiment: Intrinsic sympathomimetic action in reserpinized rats; type: functional
Summary of the method: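 Reserpinized rats given 0.3 mg/kg iv. Read-out is increase in heart rate (bpm), mean ± SEM, n = 3-6.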

Rattus norvegicus [4] = experiment: The compound was tested for antihypertensive activity in spontaneously hypertensive rats after peroral administration. Activity value is 35-44 mmHg; type: functional; summary of the method: as §1
[5] = target: T1, Adrenergic receptor beta (Rattus norvegicus) (UniProt P18090+P10608+P26255); experiment: Beta-adrenergic receptor blockade activity in conscious normotensive rats at a dose of 0.5 mg/kg; type: functional, organism-based; set-up: dose 0.5 mg/kg
Rattus norvegicus [6] = experiment: Antihypertensive activity in spontaneously hypertensive rats after peroral administration,; type: functional; summary of the method: as §1
Rattus norvegicus [7] = experiment: The compound was tested for antihypertensive activity in spontaneously hypertensive rats after peroral administration, Activity value is <25 mmHg; type: functional; summary of the method: as §1
[8] = target: T1, Adrenergic receptor beta (Rattus norvegicus); experiment: The compound was tested for beta-adrenergic receptor blockade activity in conscious normotensive rats at a dose of 2 mg/kg; type: functional, organism-based; set-up: dose 2 mg/kg
Rattus norvegicus [9] = experiment: The compound was tested for antihypertensive activity in spontaneously hypertensive rats after peroral administration, dosed at 30 mg/kg; type: functional; details: route oral
Summary of the method: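 Conscious spontaneously hypertensive rats, groups of five per compound. Given orally at 0 and 22 h. Before tail-cuff readings, rats were prewarmed to 37 °C for about 20 min. Indirect systolic pressure was read at 0 (control), 22, 24, 26 and 46 h. Activity was scored from the maximum mean fall from control: under 25 mmHg (±), 25-34 (+), 35-44 (++), 45 mmHg and over (+++).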

| SMILES | Actvity (Rattus norvegicus [1]) [mmHg] | Delta MAP (Rattus norvegicus [2]) [%] | Activity (Rattus norvegicus [3]) [beats min-1] | further results |
| --- | --- | --- | --- | --- |
| CC(C)(Cc1c[nH]c2ccccc12)NCC(O)COc1ccccc1C1CCCCC1 (configuration not stated) | <25 | 18 | – | – |
| Cc1ccccc1OCC(O)CNC(C)(C)Cc1c[nH]c2ccccc12 (configuration not stated) | 34 | -18 | 100 | – |
| Cc1cccc(OCC(O)CNC(C)(C)Cc2c[nH]c3ccccc23)c1C (configuration not stated) | – | 8 | – | Actvity (Rattus norvegicus [4]): 44 mmHg; inhibition [5]: 79% |
| CC(C)NCC(O)COc1cccc2ccccc12 (configuration not stated) [PROPRANOLOL] | <25 | – | – | – |
| Cc1cccc(C)c1OCC(O)CNC(C)(C)Cc1c[nH]c2ccccc12 (configuration not stated) | – | -4 | – | Actvity (Rattus norvegicus [6]): <25 mmHg |
| CC(C)(Cc1c[nH]c2ccccc12)NCC(O)COc1ccccc1F (configuration not stated) | – | -33 | – | Actvity (Rattus norvegicus [7]): <25 mmHg; inhibition [5]: 58% |
| CC(C)(Cc1c[nH]c2ccccc12)NCC(O)COc1ccccc1C(F)(F)F (configuration not stated) | 44 | -34 | 88 | – |
| CSc1ccccc1OCC(O)CNC(C)(C)Cc1c[nH]c2ccccc12 (configuration not stated) | – | -29 | – | – |
| Cc1ccc(OCC(O)CNC(C)(C)Cc2c[nH]c3ccccc23)c(C)c1 (configuration not stated) | 34 | 13 | – | – |
| CC(C)(Cc1c[nH]c2ccccc12)NCC(O)COc1ccccc1C#N (configuration not stated) [BUCINDOLOL] | 45 | -26 | 77 | inhibition [8]: 71% |
| Cc1cc(S(C)(=O)=O)ccc1OCC(O)CNC(C)(C)Cc1c[nH]c2ccccc12 (configuration not stated) | <25 | -8 | – | – |
| CCC(C)c1ccccc1OCC(O)CNC(C)(C)Cc1c[nH]c2ccccc12 (configuration not stated) | – | 22 | -8 | Actvity (Rattus norvegicus [6]): <25 mmHg |
| CC(C)(Cc1c[nH]c2ccccc12)NCC(O)COc1ccccc1C(N)=O (configuration not stated) | 44 | -25 | 74 | – |
| CC(C)(Cc1c[nH]c2ccccc12)NCC(O)COc1ccccc1-c1ccccc1 (configuration not stated) | – | 12 | – | Actvity (Rattus norvegicus [6]): <25 mmHg |
| CC(C)(Cc1c[nH]c2ccccc12)NCC(O)COc1ccccc1N (configuration not stated) | 44 | -11 | 105 | – |
| CC(C)(Cc1c[nH]c2ccccc12)NCC(O)COc1ccccc1 (configuration not stated) | <25 | -26 | 141 | – |
| CC(C)(Cc1c[nH]c2ccccc12)NCC(O)COc1ccccc1[N+](=O)[O-] (configuration not stated) | <25 | -38 | 106 | – |
| Cc1cc(Cl)ccc1OCC(O)CNC(C)(C)Cc1c[nH]c2ccccc12 (configuration not stated) | – | 11 | – | – |
| CC(C)NCC(O)COc1cccc2[nH]ccc12 (configuration not stated) [PINDOLOL] | – | -32 | 120 | Actvity (Rattus norvegicus [9]): <25 mmHg |
